From ChEMBL document CHEMBL1135904, “Toward an optimal joint recognition of the S1' subsites of endothelin converting enzyme-1 (ECE-1), angiotensin converting enzyme (ACE), and neutral endopeptidase (NEP)” (J Med Chem, 2002)

How the values were obtained:
Neprilysin [1] = molecular target: T1, Neprilysin (Oryctolagus cuniculus, UniProt P08049); test: Inhibition of neutral endopeptidase (NEP) isolated from rabbit kidney
T1 sequence (P08049 whole entry): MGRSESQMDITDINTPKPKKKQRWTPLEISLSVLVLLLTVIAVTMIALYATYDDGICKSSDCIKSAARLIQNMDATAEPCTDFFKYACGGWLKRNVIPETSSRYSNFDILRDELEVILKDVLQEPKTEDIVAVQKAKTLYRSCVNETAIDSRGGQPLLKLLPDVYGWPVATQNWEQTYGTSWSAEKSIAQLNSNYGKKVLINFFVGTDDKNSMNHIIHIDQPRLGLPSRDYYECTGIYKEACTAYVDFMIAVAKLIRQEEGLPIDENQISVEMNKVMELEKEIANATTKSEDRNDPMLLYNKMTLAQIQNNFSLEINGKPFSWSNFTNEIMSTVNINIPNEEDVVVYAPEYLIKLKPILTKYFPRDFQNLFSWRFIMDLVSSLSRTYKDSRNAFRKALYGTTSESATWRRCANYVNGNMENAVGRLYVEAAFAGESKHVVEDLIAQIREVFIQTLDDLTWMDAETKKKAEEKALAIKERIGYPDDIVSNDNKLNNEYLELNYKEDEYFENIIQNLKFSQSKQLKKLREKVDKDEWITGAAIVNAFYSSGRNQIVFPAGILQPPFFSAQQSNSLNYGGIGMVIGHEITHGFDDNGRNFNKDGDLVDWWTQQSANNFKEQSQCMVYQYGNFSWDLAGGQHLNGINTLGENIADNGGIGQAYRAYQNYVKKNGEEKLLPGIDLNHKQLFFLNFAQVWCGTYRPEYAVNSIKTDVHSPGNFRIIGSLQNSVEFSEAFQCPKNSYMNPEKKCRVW
Summary of the method: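 Rabbit kidney NEP purified to homogeneity, final 250 ng/mL, preincubated 10 min at 37 °C with or without rising inhibitor concentrations in 50 mM Tris-HCl pH 7.4. Then 50 µM DGPA (Dansyl-Gly-(p-NO2)Phe-β-Ala; Km 37 µM) added for 1 h. Stopped with DMSO. Fluorescence read at ex 340/em 530 nm.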

[2] = molecular target: T2, Endothelin-converting enzyme 1 (Homo sapiens, UniProt P42892); test: Inhibition activity towards human recombinant Endothelin-converting enzyme 1 (hECE-1c) expressed in Cos-7 cells; format: cell-based
T2 sequence (P42892 whole entry): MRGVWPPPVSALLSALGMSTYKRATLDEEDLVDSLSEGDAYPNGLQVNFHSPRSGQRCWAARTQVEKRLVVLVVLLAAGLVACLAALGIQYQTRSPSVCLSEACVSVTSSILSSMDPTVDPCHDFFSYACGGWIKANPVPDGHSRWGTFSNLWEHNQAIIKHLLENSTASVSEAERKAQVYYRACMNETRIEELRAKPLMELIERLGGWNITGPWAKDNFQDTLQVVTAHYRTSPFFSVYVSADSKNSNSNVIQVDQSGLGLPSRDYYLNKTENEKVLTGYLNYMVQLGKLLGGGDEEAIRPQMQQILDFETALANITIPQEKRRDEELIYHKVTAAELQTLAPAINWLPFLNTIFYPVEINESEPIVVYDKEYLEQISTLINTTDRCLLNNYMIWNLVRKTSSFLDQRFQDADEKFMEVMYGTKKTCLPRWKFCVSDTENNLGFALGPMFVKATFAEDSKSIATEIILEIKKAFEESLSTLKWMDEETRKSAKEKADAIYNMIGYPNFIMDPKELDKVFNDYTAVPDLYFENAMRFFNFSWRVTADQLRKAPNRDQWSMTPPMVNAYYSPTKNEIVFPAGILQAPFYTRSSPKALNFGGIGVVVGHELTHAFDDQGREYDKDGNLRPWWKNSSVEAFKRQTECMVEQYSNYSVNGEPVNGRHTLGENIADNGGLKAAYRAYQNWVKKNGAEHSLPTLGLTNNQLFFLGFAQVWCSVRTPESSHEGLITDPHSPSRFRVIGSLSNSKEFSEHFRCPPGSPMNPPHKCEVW
Summary of the method: (§1)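 Recombinant human ECE-1c from Cos-7 cells, 4 µg total protein per well, preincubated 10 min at 37 °C in 50 mM tris-maleate pH 6-8 with or without rising inhibitor concentrations. Reaction started with 20 µM (Pya21-(p-NO2)Phe22)bigET(19-35) (Km 20 µM), run 1 h at 37 °C, stopped by cooling. Fluorescence read at ex 340/em 400 nm.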

[3] = molecular target: T3, Angiotensin-converting enzyme (Rattus norvegicus, UniProt P47820); test: Inhibition of Angiotensin I converting enzyme (ACE) purified from rat testis
T3 sequence (P47820 whole entry): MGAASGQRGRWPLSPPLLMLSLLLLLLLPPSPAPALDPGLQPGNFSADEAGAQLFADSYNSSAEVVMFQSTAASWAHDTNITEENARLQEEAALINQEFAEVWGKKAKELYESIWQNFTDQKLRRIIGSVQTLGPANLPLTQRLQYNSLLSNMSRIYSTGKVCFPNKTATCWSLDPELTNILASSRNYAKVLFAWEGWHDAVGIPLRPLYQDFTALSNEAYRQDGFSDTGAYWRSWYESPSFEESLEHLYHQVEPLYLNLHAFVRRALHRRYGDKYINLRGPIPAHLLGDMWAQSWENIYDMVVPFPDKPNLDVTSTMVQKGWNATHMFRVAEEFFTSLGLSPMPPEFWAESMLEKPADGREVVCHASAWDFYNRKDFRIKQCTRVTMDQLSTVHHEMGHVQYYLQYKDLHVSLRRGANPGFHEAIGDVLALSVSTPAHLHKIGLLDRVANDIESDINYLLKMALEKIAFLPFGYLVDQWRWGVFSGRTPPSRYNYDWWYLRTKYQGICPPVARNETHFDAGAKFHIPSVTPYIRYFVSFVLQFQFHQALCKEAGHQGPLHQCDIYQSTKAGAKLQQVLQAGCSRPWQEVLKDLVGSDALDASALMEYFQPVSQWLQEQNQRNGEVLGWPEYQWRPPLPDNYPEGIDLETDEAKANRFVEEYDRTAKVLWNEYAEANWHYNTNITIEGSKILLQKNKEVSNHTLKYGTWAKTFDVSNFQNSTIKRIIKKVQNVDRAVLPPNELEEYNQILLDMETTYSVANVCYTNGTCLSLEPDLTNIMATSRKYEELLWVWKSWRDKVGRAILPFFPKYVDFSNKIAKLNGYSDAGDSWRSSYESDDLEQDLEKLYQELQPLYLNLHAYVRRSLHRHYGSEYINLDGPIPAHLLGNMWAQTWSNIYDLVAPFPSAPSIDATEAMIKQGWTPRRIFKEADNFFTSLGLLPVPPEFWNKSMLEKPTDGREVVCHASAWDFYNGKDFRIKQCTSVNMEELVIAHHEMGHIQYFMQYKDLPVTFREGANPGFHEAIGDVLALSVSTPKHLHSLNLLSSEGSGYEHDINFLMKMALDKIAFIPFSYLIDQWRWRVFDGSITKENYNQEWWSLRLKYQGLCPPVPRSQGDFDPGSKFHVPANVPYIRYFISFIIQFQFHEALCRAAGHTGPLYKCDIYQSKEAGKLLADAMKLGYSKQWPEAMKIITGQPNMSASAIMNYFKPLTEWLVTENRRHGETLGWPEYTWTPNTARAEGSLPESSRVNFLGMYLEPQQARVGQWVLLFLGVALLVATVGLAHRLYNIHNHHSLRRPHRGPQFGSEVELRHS
Summary of the method: (§2)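 ACE purified from rat testis, final 0.02 pmol/100 µL, preincubated 10 min at 37 °C with or without various inhibitor concentrations in 50 mM Tris/HCl/NaCl 1% pH 7.4. Then 50 µM N-Cbz-Phe-His-Leu (Km 50 µM) added for 30 min. Stopped with 2 N NaOH and diluted with water. Released His-Leu measured fluorometrically.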

[4] = molecular target: T3, Angiotensin-converting enzyme; test: Inhibition of Angiotensin I converting enzyme (ACE); summary of the method: as §2
[5] = molecular target: T2, Endothelin-converting enzyme 1; test: Inhibition of Endothelin-converting enzyme 1 (ECE); summary of the method: as §1
Neprilysin [6] = molecular target: T1, Neprilysin; test: Inhibition of neutral endopeptidase (NEP)
Summary of the method: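 NEP purified from rabbit kidney (final 250 ng/mL) preincubated 10 min at 37 °C with or without increasing inhibitor concentrations in 50 mM Tris-HCl pH 7.4. Reaction stopped after 1 h with DMSO.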

SMILES | Ki (Neprilysin [1]) | Ki [2] | Ki [3] | Ki [4] | Ki (Neprilysin [6]) | Ki [5]
O=C(O)[C@H](Cc1c[nH]c2ccccc12)NC(=O)[C@H](CS)[C@@H]1CCc2ccccc21 | 27 nM | 680 nM | 170 nM |  |  | 
O=C(O)[C@H](Cc1c[nH]c2ccccc12)NC(=O)[C@@H](CS)[C@H]1CCc2ccccc21 | 2.1 nM | 290 nM | 10 nM |  |  | 
CC(c1ccc(-c2ccccc2)cc1)C(CS)C(=O)N[C@@H](Cc1c[nH]c2ccccc12)C(=O)O (stereo not given in full) | 4.8 nM | 220 nM | 62 nM |  |  | 
O=C(O)[C@H](Cc1c[nH]c2ccccc12)NC(=O)[C@H](CS)[C@@H]1CCCc2ccccc21 | 43 nM | 1240 nM | 134 nM |  |  | 
C[C@H](c1ccccc1)[C@@H](CS)C(=O)N[C@@H](Cc1c[nH]c2ccccc12)C(=O)O | 5 nM | 580 nM | 290 nM |  |  | 
C[C@H](c1ccc(-c2ccccc2)cc1)[C@@H](CS)C(=O)N[C@@H](Cc1c[nH]c2ccccc12)C(=O)O | 5 nM | 190 nM | 330 nM |  |  | 
O=C(N[C@@H](Cc1c[nH]c2ccccc12)C(=O)O)C(CS)[C@@H]1CCCc2ccccc21 (stereo not given in full) | 8 nM | 670 nM | 26 nM |  |  | 
O=C(O)C(Cc1c[nH]c2ccccc12)NC(=O)C(CS)C(c1ccccc1)c1ccccc1 (stereo not given) |  |  |  | 250 nM | 140 nM | > 10000 nM
C[C@@H](c1ccc(-c2ccccc2)cc1)[C@H](CS)C(=O)N[C@@H](Cc1c[nH]c2ccccc12)C(=O)O | 35 nM | 920 nM | 38 nM |  |  | 
C[C@H](c1ccccc1)[C@H](CS)C(=O)N[C@@H](Cc1c[nH]c2ccccc12)C(=O)O | 2.2 nM | 100 nM | 29 nM |  |  | 
CC(c1ccc2ccccc2c1)C(CS)C(=O)NC(Cc1c[nH]c2ccccc12)C(=O)O (stereo not given) | 5.4 nM | 980 nM | 47 nM |  |  | 
C[C@@H](c1ccccc1)[C@H](CS)C(=O)N[C@@H](Cc1c[nH]c2ccccc12)C(=O)O | 2.5 nM | 780 nM | 15 nM |  |  | 
C[C@H](CS)C(=O)N1CCC[C@H]1C(=O)O [CAPTOPRIL] |  |  |  |  | > 1000 nM | > 10000 nM
O=C(O)CNC(=O)C(CS)Cc1ccccc1 (stereo not given) [THIORPHAN] |  |  |  | > 100 nM |  | > 10000 nM

Now from value to molecule, other results behind:

Ki (Neprilysin [1]) | Ki [2] | Ki [3] | Ki [4] | Ki (Neprilysin [6]) | SMILES | Ki [5]
10 nM | 1140 nM | 41 nM |  |  | O=C(O)[C@H](Cc1c[nH]c2ccccc12)NC(=O)[C@@H](CS)[C@@H]1CCc2ccccc21 | 
2.4 nM | 200 nM | 33 nM |  |  | C[C@@H](c1ccccc1)[C@@H](CS)C(=O)N[C@@H](Cc1c[nH]c2ccccc12)C(=O)O | 
0.7 nM | 26 nM | 43 nM |  |  | O=C(O)[C@H](Cc1c[nH]c2ccccc12)NC(=O)[C@H](CS)[C@H]1CCc2ccccc21 | 
 |  |  | > 10000 nM | 2.2 nM | O=P(O)(O)C(CCc1cccc2ccccc12)N[C@@H](Cc1ccc(-c2ccccc2)cc1)c1nnn[nH]1 (stereo not given in full) | 10.8 nM
22 nM | 1560 nM | 150 nM |  |  | O=C(O)C(Cc1c[nH]c2ccccc12)NC(=O)C(CS)c1cccc2ccccc12 (stereo not given) | 
35 nM | 900 nM | 150 nM |  |  | O=C(O)C(Cc1c[nH]c2ccccc12)NC(=O)C(CS)c1cccc(-c2ccccc2)c1 (stereo not given) | 
3 nM | 300 nM | 40 nM |  |  | CC(c1ccccc1)C(CS)C(=O)NC(Cc1c[nH]c2ccccc12)C(=O)O (stereo not given) | 
30 nM | 110 nM | 65 nM |  |  | C[C@H](c1ccc(-c2ccccc2)cc1)[C@H](CS)C(=O)N[C@@H](Cc1c[nH]c2ccccc12)C(=O)O | 
51 nM | 600 nM | 79 nM |  |  | CC(c1cccc2ccccc12)C(CS)C(=O)NC(Cc1c[nH]c2ccccc12)C(=O)O (stereo not given) | 
4.5 nM | 300 nM | 18 nM |  |  | O=C(O)C(Cc1c[nH]c2ccccc12)NC(=O)C(CS)C1CCCc2ccccc21 (stereo not given) | 
3 nM | 250 nM | 76 nM |  |  | O=C(O)[C@H](Cc1c[nH]c2ccccc12)NC(=O)[C@H](CS)[C@H]1CCCc2ccccc21 | 
135 nM | 4150 nM | 77 nM |  |  | O=C(O)C(Cc1c[nH]c2ccccc12)NC(=O)C(CS)c1ccc(-c2ccccc2)cc1 (stereo not given) | 
1.8 nM | 100 nM | 20 nM |  |  | O=C(O)C(Cc1c[nH]c2ccccc12)NC(=O)C(CS)C1CCc2ccccc21 (stereo not given) | 
3 nM | 190 nM | 10 nM |  |  | O=C(O)[C@H](Cc1c[nH]c2ccccc12)NC(=O)[C@@H](CS)[C@H]1CCCc2ccccc21 | 
1.5 nM | 135 nM | 130 nM |  |  | C[C@@H](c1ccc(-c2ccccc2)cc1)[C@@H](CS)C(=O)N[C@@H](Cc1c[nH]c2ccccc12)C(=O)O | 
